From ChEMBL document CHEMBL1136695, “Novel and selective imidazole-containing biphenyl inhibitors of protein farnesyltransferase” (Bioorg Med Chem Lett, 2003)
“And” between values parts separate entries of the source, which are not always exact repeats. Equal values may be shown once.

Experiments:
[1] = system: NIH3T3; assay: Effective concentration against Ha-RAS processing in NIH3T3 ras-transformed cells; assay type: functional, cell-based; details: Mus musculus
[2] = molecular target: Geranylgeranyl transferase type I (Bos taurus, UniProt P29702+Q5EAD5); assay: In vitro inhibition of geranylgeranyltransferase.; assay type: protein-complex assay
Outline: (§1)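 FTase and GGTase1 enzymes purified from bovine brain; inhibition measured in vitro by scintillation proximity assay (SPA), IC50 determined.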

[3] = Half-life time in rat was determined; assay type: ADME, organism-based; details: in vivo
[4] = Oral bioavailability in rat; assay type: ADME, organism-based; details: in vivo
[5] = system: NIH3T3; assay: Inhibitory activity against NIH3T3 ras-transformed cells at 1 uM; assay type: functional; details: Mus musculus
[6] = molecular target: Protein farnesyltransferase (Bos taurus, UniProt P29702+P49355); assay: In vitro inhibitory activity against farnesyltransferase (FTase); assay type: protein-complex assay; outline: as §1

Cn1cncc1CN(Cc1cccc(C#N)c1)c1ccc(C#N)c(-c2cccc3ccccc23)c1
EC50 [1]: 50 nM
IC50 [2]: 150 nM
half-life [3]: < 1 h
bioavailability [4]: 10%

Cn1cncc1CN(Cc1ccc(C#N)cc1)c1ccc(C#N)c(-c2cccc3ccccc23)c1
inhibition at 1 µM [5]: 64%
IC50 [2]: 1000 nM
IC50 [6]: 1.5 nM

Cn1cncc1CN(c1ccc(C#N)c(-c2cccc3ccccc23)c1)C1CCCCC1
IC50 [2]: 180 nM
IC50 [6]: 1.9 nM

Cn1cncc1CN(Cc1ccnc(C#N)c1)c1ccc(C#N)c(-c2cccc3ccccc23)c1
EC50 [1]: 80 nM
IC50 [2]: 650 nM
IC50 [6]: 0.37 nM

Cn1cncc1CN(C(=O)c1ccccc1)c1ccc(C#N)c(-c2cccc3ccccc23)c1
IC50 [2]: 310 nM
IC50 [6]: 14 nM

Cc1ccccc1-c1cc(N(Cc2cccc(C#N)c2)Cc2cncn2C)ccc1C#N
EC50 [1]: 70 nM
IC50 [2]: 1200 nM
IC50 [6]: 0.97 nM

Cc1ccccc1-c1cc(C(OCc2ccccc2)c2cncn2C)ccc1C#N (stereo not given)
IC50 [6]: 65 nM

Cn1cncc1[C@@](N)(c1ccc(Cl)cc1)c1ccc2c(c1)c(-c1cccc(Cl)c1)cc(=O)n2C [TIPIFARNIB]
EC50 [1]: 2 nM
IC50 [6]: 0.57 nM

Cn1cncc1CN(c1ccc(C#N)c(-c2cccc3ccccc23)c1)S(=O)(=O)c1ccccc1
IC50 [2]: 1900 nM
IC50 [6]: 18 nM

Cn1cncc1CN(Cc1ccccc1)c1ccc(C#N)c(-c2cccc3ccccc23)c1
IC50 [6]: 1.5 nM and 11 nM

Cn1cncc1CN(Cc1cccc(Cl)c1)c1ccc(C#N)c(-c2cccc3ccccc23)c1
inhibition at 1 µM [5]: 45%
IC50 [2]: 230 nM
IC50 [6]: 0.45 nM

Cc1ccccc1-c1cc(NCc2cncn2C)ccc1C#N
IC50 [6]: 1000 nM

CCCCN(CCC1CCCCC1)Cc1ccc(C(=O)N[C@@H](CCSC)C(=O)O)c(-c2ccccc2C)c1
IC50 [6]: 1 nM

Cc1ccccc1-c1cc(N(Cc2ccccc2)Cc2cnc[nH]2)ccc1C#N
IC50 [6]: 84 nM

NC(=O)N1CCC(CC(=O)N2CCC([C@H]3c4ncc(Br)cc4CCc4cc(Cl)cc(Br)c43)CC2)CC1 [LONAFARNIB]
EC50 [1]: 160 nM
IC50 [6]: 7.8 nM

Cc1ccccc1-c1cc(N(Cc2ccc(C#N)cc2)Cc2cncn2C)ccc1C#N
inhibition at 1 µM [5]: 29%
IC50 [2]: 1000 nM
IC50 [6]: 10 nM

Cc1ccccc1-c1cc(N(Cc2ccccc2)Cc2cncn2C)ccc1C#N
IC50 [6]: 11 nM
